Six compounds from ChEMBL document CHEMBL1131478 (J Med Chem, 1998) can be followed below.

A short description of series [1]: Maximum plasma concentration (Cmax) after p.o. administration of 200 mg/kg in mice. It counts as ADME, organism-based. Also noted: dose 200 mg/kg, route oral. The conditions noted are these: mouse, po. The method in brief: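 Single 200 mg/kg oral dose in mice, given in 0.5% methyl cellulose. Blood drawn at various time points. Plasma drug extracted with CH3CN and quantified by reverse-phase C18 HPLC using a CH3CN gradient with 0.1% TFA. Peak plasma level taken as Cmax.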

Series [2] concerns the target Angiotensin-converting enzyme (Homo sapiens, UniProt P12821). Description: Inhibitory activity against Angiotensin I converting enzyme.
The target of a further series is T1, Matrilysin (Homo sapiens, UniProt P09237).
T1 sequence (P09237 whole entry): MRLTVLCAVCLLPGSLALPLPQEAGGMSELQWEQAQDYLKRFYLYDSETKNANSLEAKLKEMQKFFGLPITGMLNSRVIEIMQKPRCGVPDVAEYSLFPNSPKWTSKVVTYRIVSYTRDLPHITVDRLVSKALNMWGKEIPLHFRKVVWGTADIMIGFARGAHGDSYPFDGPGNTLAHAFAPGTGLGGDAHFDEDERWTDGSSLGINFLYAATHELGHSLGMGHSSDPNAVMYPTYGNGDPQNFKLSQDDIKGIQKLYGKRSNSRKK
The experiment in a line: Inhibitory activity against Matrix metalloprotease-7.

In the next series the target is Stromelysin-1 (Homo sapiens, UniProt P08254). The experiment in a line: Inhibitory activity against Matrix metalloprotease-3. The method in brief:
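Enzyme and DMSO inhibitor were preincubated 30 min at room temperature in 50 mM Tris-Cl/10 mM CaCl2/0.2 M NaCl/0.02% NaN3/0.05% Brij-35, pH 7.5. Substrate MOAc-Arg-Pro-Lys-Pro-Val-Glu-Nva-Trp-Arg-Lys(Dnp)NH2 (added as 25 μM solution) then reacted 90 min.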

Series [3] addresses 72 kDa type IV collagenase (Homo sapiens, UniProt P08253). Description: Inhibitory activity against human gelatinase A (matrix metalloprotease-2 MMP2).
For another series, the target named is T2, Interstitial collagenase (Homo sapiens, UniProt P03956).
T2 sequence (P03956 whole entry): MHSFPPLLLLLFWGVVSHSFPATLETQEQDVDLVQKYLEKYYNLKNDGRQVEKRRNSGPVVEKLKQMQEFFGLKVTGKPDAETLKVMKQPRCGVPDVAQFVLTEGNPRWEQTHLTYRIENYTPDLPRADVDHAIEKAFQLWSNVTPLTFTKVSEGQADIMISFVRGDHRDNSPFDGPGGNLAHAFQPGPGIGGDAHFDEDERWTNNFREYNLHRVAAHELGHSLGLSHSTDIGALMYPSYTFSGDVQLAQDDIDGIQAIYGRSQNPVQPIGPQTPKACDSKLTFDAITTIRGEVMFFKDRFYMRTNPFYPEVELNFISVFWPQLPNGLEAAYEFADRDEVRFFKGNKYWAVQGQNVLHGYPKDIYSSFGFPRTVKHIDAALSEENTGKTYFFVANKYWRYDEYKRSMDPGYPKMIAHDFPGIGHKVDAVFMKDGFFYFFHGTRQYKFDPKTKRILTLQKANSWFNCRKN
Description: Inhibitory activity against Matrix metalloprotease-1. The method in brief:
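Commercial enzyme diluted in Tris/CaCl2/NaCl/Brij-35 buffer. Enzyme (about 0.2 unit/mL) and DMSO inhibitor were preincubated 30 min at room temperature with ABD-F (added as 2 mM) in 25 mM HEPES-NaOH/5 mM CaCl2, pH 7.0. Thiopeptide substrate Ac-Pro-Leu-Gly-SCH(CH2CH(CH3)2)CO-Leu-Gly-OEt (1.25 mM stock) was then added for 3 h at 37 °C. Reaction quenched with 3% acetic acid. Fluorescence read at ex 360/em 530 nm.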

The next series addresses T3, Neprilysin (Rattus norvegicus, UniProt P07861).
T3 sequence (P07861 whole entry): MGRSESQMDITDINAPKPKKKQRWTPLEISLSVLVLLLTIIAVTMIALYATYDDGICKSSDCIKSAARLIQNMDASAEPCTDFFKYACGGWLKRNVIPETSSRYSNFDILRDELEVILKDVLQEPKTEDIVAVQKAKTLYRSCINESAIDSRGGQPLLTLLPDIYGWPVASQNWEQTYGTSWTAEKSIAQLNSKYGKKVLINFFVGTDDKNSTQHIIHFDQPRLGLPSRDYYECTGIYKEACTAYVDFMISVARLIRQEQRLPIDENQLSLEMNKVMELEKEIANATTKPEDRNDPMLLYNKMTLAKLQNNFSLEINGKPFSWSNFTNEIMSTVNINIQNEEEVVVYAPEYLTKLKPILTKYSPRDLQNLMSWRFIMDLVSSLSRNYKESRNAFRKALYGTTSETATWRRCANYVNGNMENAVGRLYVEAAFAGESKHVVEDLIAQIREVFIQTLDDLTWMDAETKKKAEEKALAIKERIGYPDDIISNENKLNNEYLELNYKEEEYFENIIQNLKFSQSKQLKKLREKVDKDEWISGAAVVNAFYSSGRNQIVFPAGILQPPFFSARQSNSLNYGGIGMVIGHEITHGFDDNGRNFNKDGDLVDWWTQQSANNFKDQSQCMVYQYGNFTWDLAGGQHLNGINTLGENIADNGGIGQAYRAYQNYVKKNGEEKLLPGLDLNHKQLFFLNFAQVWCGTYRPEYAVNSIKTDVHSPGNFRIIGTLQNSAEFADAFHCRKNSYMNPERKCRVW
The experiment in a line: Inhibitory activity against neutral endopeptidase (NEP).

For series [4], the target named is T4, Endothelin-converting enzyme 1 (Homo sapiens, UniProt P42892).
T4 sequence (P42892 whole entry): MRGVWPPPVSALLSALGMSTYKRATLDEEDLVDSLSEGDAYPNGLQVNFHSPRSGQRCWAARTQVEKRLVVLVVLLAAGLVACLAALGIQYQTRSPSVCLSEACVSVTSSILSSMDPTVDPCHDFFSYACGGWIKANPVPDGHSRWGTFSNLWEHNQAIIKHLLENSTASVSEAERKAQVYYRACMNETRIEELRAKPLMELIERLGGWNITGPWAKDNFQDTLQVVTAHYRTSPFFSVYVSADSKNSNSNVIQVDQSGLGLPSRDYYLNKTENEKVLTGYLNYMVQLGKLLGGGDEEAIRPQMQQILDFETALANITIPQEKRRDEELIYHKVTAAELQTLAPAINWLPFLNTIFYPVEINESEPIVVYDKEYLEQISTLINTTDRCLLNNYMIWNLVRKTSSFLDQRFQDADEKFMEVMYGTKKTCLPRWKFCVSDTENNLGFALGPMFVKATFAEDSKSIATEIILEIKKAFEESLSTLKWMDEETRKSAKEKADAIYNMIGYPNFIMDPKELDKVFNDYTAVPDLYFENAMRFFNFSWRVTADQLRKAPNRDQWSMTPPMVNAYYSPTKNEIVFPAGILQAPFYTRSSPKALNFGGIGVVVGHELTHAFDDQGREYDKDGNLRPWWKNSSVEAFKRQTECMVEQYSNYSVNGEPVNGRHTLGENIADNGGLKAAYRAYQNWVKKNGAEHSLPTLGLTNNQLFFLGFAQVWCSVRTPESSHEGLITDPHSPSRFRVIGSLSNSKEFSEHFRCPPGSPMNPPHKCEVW
Description: Inhibitory activity against endothelin converting enzyme (ECE).

The target in series [5] is T4, Endothelin-converting enzyme 1. The experiment in a line: Inhibitory activity against Endothelin-converting enzyme (ECE).
Series [6] concerns the target Matrix metalloproteinase-9 (Homo sapiens, UniProt P14780). The experiment in a line: Inhibitory activity against human gelatinase B (Matrix metalloprotease-9).

Where only a bound is given, the exact number is not on record here.

Stromelysin-1, sequence (P08254 whole entry): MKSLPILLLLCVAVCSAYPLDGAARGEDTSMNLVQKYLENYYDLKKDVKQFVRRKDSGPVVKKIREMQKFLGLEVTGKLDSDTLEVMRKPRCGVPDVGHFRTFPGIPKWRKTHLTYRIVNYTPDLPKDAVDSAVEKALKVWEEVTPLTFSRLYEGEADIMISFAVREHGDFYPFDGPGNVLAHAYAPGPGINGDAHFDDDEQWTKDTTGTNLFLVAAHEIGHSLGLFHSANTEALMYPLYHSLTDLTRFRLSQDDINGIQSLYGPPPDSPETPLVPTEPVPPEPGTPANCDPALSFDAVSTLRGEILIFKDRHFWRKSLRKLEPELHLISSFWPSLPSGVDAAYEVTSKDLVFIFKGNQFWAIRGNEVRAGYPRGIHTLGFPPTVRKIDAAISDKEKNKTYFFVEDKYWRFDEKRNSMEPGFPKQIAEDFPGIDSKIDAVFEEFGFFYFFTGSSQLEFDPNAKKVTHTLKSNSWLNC
72 kDa type IV collagenase, sequence (P08253 whole entry): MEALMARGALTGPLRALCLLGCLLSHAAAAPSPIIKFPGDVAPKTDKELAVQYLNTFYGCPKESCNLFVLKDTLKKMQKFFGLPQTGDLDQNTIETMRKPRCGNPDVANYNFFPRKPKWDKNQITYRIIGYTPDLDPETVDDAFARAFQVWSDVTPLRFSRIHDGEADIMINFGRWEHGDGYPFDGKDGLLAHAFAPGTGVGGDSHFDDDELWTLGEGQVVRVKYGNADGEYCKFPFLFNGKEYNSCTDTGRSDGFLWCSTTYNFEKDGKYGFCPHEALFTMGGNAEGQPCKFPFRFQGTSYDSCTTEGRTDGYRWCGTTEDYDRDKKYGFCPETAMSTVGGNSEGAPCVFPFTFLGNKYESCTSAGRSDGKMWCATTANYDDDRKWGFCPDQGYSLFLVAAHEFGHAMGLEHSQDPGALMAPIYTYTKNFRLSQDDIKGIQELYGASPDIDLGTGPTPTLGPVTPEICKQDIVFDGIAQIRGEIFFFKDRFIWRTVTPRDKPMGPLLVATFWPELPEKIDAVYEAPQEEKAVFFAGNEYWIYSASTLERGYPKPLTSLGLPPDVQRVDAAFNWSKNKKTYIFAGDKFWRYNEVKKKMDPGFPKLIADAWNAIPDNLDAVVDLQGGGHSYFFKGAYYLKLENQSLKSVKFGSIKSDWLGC
Matrix metalloproteinase-9, sequence (P14780 whole entry): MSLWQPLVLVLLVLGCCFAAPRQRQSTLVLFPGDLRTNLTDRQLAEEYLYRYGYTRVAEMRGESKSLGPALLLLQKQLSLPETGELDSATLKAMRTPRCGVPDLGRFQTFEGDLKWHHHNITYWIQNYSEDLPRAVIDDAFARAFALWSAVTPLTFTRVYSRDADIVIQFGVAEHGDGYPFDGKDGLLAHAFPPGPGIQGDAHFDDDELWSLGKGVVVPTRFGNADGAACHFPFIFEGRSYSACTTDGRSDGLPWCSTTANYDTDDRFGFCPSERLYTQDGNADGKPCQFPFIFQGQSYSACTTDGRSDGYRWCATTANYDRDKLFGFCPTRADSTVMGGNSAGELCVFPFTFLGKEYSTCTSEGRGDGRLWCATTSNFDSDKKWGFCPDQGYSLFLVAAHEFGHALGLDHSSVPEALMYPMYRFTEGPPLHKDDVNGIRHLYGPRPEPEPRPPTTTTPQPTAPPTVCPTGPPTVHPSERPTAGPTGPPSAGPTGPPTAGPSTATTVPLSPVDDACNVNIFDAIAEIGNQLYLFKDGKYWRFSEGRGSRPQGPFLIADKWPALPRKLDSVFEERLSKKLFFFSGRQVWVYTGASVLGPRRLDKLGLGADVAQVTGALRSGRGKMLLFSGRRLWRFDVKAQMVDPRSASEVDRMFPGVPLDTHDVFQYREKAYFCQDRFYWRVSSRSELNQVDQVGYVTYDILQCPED
Angiotensin-converting enzyme, sequence (P12821 whole entry): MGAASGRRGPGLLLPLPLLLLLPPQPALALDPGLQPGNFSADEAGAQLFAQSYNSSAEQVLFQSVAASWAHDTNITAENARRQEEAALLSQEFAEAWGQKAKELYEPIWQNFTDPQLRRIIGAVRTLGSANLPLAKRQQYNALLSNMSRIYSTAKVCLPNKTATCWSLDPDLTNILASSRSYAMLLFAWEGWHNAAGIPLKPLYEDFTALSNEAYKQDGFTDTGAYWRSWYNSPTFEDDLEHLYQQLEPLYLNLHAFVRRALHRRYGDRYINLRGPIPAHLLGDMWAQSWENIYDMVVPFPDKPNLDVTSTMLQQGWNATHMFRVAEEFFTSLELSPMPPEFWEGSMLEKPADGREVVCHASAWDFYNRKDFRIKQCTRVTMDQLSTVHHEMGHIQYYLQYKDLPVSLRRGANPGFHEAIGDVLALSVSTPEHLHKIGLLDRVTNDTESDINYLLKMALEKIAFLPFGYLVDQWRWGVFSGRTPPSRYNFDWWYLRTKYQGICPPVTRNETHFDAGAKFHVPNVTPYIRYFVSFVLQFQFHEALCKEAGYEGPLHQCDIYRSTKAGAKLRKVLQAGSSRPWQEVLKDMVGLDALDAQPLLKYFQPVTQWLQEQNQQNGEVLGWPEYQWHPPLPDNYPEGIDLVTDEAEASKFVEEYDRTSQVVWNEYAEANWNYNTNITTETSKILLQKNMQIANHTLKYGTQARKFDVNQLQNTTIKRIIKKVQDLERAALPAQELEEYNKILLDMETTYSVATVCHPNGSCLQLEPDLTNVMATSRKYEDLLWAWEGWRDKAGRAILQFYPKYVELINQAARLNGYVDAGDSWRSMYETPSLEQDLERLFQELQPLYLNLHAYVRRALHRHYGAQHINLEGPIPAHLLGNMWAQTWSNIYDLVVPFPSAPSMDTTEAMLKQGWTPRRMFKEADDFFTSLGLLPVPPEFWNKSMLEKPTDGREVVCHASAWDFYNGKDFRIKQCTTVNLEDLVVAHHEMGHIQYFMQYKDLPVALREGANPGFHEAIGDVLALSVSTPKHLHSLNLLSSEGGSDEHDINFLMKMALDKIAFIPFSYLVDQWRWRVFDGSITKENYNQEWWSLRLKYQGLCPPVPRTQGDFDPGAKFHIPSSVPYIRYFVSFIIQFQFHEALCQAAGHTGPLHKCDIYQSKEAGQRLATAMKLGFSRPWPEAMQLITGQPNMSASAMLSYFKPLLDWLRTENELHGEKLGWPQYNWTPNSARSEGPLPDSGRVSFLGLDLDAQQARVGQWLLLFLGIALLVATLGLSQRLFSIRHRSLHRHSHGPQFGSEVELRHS

Take `O=C(Nc1ccc(S(=O)(=O)N[C@H](Cc2c[nH]c3ccccc23)C(=O)O)cc1)c1ccc(Br)cc1`: the concentration in series [1] peaked (Cmax) at 0.2 µM. Besides, the IC50 was > 1000 nM in series [2]; > 1000 nM against Matrilysin; > 1000 nM against Stromelysin-1; 2.6 nM in series [3]; > 1000 nM against Interstitial collagenase; > 1000 nM at Neprilysin. Further, in series [4], the IC50 is > 1000 nM.
`CSc1ccc(-n2nnc(-c3ccc(S(=O)(=O)N[C@@H](C(=O)O)C(C)C)cc3)n2)cc1` came in with a Cmax in series [1] of 47.7 µM. Also, the IC50 in series [2] is > 1000 nM; against Matrilysin, > 1000 nM; at Stromelysin-1 it was > 1000 nM; in series [3], 13 nM; on Interstitial collagenase, > 1000 nM; at Neprilysin, > 1000 nM. For the same compound, the IC50 in series [4] is > 1000 nM.
The compound `Cc1ccc(-c2ccc(S(=O)(=O)N[C@H](Cc3c[nH]c4ccccc34)C(=O)O)s2)cc1` yielded a Cmax in series [1] of 252 µM. In addition, the IC50 in series [2] was > 1000 nM; in series [5], > 1000 nM; against Matrilysin, > 1000 nM; in [6] it was 61 nM; on Stromelysin-1, > 1000 nM; in series [3], 10 nM. Besides, the IC50 on Interstitial collagenase and against Neprilysin was > 1000 nM throughout.
`O=C(O)[C@@H](Cc1c[nH]c2ccccc12)NS(=O)(=O)c1ccc(-c2nnn(-c3ccccc3)n2)cc1`: the IC50 was > 1000 nM in series [2]; > 1000 nM in [5]; > 1000 nM on Matrilysin; 32 nM in [6]; > 1000 nM against Stromelysin-1; 19 nM in series [3]. Further, the IC50 on Interstitial collagenase and on Neprilysin was > 1000 nM in each case.
`CSc1ccc(-c2ccc(S(=O)(=O)N[C@@H](C(=O)O)C(C)C)cc2)cc1` displayed a maximum concentration (Cmax) in series [1] of 189 µM. For the same compound, the IC50 is > 1000 nM in [2]; > 1000 nM at Matrilysin; 40 nM in series [6]; > 1000 nM against Stromelysin-1; 23 nM in [3]; > 1000 nM against Interstitial collagenase. For the same compound, the IC50 (on Neprilysin; in series [4]) was > 1000 nM in each case.
On to `Cc1ccc(C#Cc2ccc(S(=O)(=O)N[C@H](Cc3c[nH]c4ccccc34)C(=O)O)s2)cc1` [S-3304], for which, in series [1], the peak level (Cmax) was 204 µM. In addition, the IC50 is > 1000 nM in [2]; > 1000 nM at Matrilysin; 23 nM in [6]; > 1000 nM at Stromelysin-1; > 1000 nM at Interstitial collagenase; > 1000 nM at Neprilysin. Moreover, the IC50 in [4] was > 1000 nM.

For orientation: Cmax means the highest concentration seen after dosing. As a reminder, the IC50 is the midpoint of a concentration-inhibition curve.
